Assays:
[1] = tested on: MT4; assay: Cytostatic concentration test against mock infected human cells of MT-4 cell line; assay type: functional
In short: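 MT-4 cells at 5 × 10⁵ cells/mL, mock-infected, combined with compound dilutions and held 5 days at 37 °C. Viable cells were counted in a blood-cell-counting chamber after Trypan blue staining. CC₅₀ is the concentration that cuts the viable cell number by 50%.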

[2] = tested on: MT4; assay: compound was tested for antiviral activity against HIV-2 ([…]) in MT-4 cell line, activity expressed as concentration required to protect 50% of the virus-infected cells against destruction by the virus.; assay type: functional, cell-based; settings: Homo sapiens
[3] = tested on: Human immunodeficiency virus 1; assay: compound was tested for antiviral activity against HIV-1 (3B) in MT-4 cell line, activity expressed as concentration required to protect 50% of the virus-infected cells against destruction by the virus.; assay type: functional, organism-based; settings: Human immunodeficiency virus 1, MT4
[4] = tested on: Human immunodeficiency virus 1; assay: In vitro antiviral activity against HIV-1 (IIIB) in CEM (human leukemia) cells.; assay type: functional, organism-based; settings: Human immunodeficiency virus 1, CCRF-CEM
In short: (§1)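 CEM cells at 250 000 cells/mL were infected with HIV-1(III_B) or HIV-2(ROD) at 100 CCID₅₀/mL, then added to compound dilutions. After 4 days at 37 °C, cultures were scored for syncytium formation. EC₅₀ is the concentration that inhibits syncytium formation by 50%.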

[5] = tested on: CCRF-CEM; assay: compound was tested for cytostatic concentration against mock infected cells of CEM cell line; assay type: functional; settings: Homo sapiens
In short: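 Uninfected CEM cells at 250 000 cells/mL were cultured with compound dilutions for 4 days at 37 °C. CC₅₀ is the concentration that inhibits CEM cell proliferation by 50%.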

[6] = tested on: Human immunodeficiency virus 2; assay: In vitro antiviral activity against HIV-2 (ROD) in CEM (human leukemia) cells.; assay type: functional, organism-based; settings: Human immunodeficiency virus 2, CCRF-CEM; in short: as §1

Row | EC50 [3] | EC50 [4] | EC50 [6] | Compound | CC50 [1] | EC50 [2] | CC50 [5]
1 | > 10 µM | > 10 µM | > 10 µM | CCNC(=O)N[C@@H]1O[C@H](CO[Si](C)(C)C(C)(C)C)[C@@]2(OS(=O)(=O)C=C2N)[C@H]1O[Si](C)(C)C(C)(C)C.CCNC(=O)N[C@H]1O[C@H](CO[Si](C)(C)C(C)(C)C)[C@@]2(OS(=O)(=O)C=C2N)[C@H]1O[Si](C)(C)C(C)(C)C | 19 µM | > 10 µM | 20 µM
2 | 0.59 µM | 0.65 µM | > 2 µM | CC(C)(C)[Si](C)(C)OC[C@H]1O[C@H](NC(=O)Nc2ccccc2)[C@H](O[Si](C)(C)C(C)(C)C)[C@]12OS(=O)(=O)C=C2N | 4.3 µM | > 2 µM | 4.2 µM
3 | > 250 µM | > 250 µM | > 250 µM | CC(C)(C)[Si](C)(C)OC[C@H]1O[C@H](NC(=O)NC(=O)c2ccccc2)[C@H](O[Si](C)(C)C(C)(C)C)[C@]12OS(=O)(=O)C=C2N | > 250 µM | > 250 µM | 24 µM
4 | 5.3 µM | 4.5 µM | > 10 µM | COC(=O)c1ccccc1NC(=O)N[C@H]1O[C@H](CO[Si](C)(C)C(C)(C)C)[C@@]2(OS(=O)(=O)C=C2N)[C@H]1O[Si](C)(C)C(C)(C)C | 26 µM | > 10 µM | 22 µM
5 | > 8 µM | > 8 µM | > 8 µM | CC(=O)N[C@H]1O[C@H](CO[Si](C)(C)C(C)(C)C)[C@@]2(OS(=O)(=O)C=C2N)[C@H]1O[Si](C)(C)C(C)(C)C | 16 µM | > 8 µM | 
6 | 3.1 µM | > 2 µM | > 2 µM | COC(=O)c1ccccc1NC(=O)N[C@@H]1O[C@H](CO[Si](C)(C)C(C)(C)C)[C@@]2(OS(=O)(=O)C=C2N)[C@H]1O[Si](C)(C)C(C)(C)C | 17 µM | > 2 µM | 3.8 µM
7 | > 1.3 µM | > 6.5 µM | > 6.5 µM | C=C(C)C(=O)NC(=O)N[C@H]1O[C@H](CO[Si](C)(C)C(C)(C)C)[C@@]2(OS(=O)(=O)C=C2N)[C@H]1O[Si](C)(C)C(C)(C)C | 2.7 µM | > 1.3 µM | 6.4 µM
8 | 4.2 µM | > 2 µM | > 2 µM | CSc1ccc(NC(=O)N[C@H]2O[C@H](CO[Si](C)(C)C(C)(C)C)[C@@]3(OS(=O)(=O)C=C3N)[C@H]2O[Si](C)(C)C(C)(C)C)cc1 | 17 µM | > 10 µM | 6.4 µM
9 | 2.6 µM | 2.6 µM | > 8 µM | CC(=O)N[C@@H]1O[C@H](CO[Si](C)(C)C(C)(C)C)[C@@]2(OS(=O)(=O)C=C2N)[C@H]1O[Si](C)(C)C(C)(C)C | 13 µM | > 8 µM | 
10 | > 2 µM | > 2 µM | > 2 µM | CC(C)(C)[Si](C)(C)OC[C@H]1O[C@@H](NC(=S)Nc2ccccc2)[C@H](O[Si](C)(C)C(C)(C)C)[C@]12OS(=O)(=O)C=C2N | 3.7 µM | > 2 µM | 4.1 µM
11 | > 10 µM | > 10 µM | > 10 µM | CC(C)(C)[Si](C)(C)OC[C@H]1O[C@@H](N)[C@H](O[Si](C)(C)C(C)(C)C)[C@]12OS(=O)(=O)C=C2N | 21 µM | > 10 µM | 16 µM
12 | 0.89 µM | 0.65 µM | > 10 µM | CC(=O)NC(=O)N[C@@H]1O[C@H](CO[Si](C)(C)C(C)(C)C)[C@@]2(OS(=O)(=O)C=C2N)[C@H]1O[Si](C)(C)C(C)(C)C | 26 µM | > 10 µM | 15 µM
13 | 0.92 µM | 0.31 µM |  | CC(C)(C)[Si](C)(C)OC[C@H]1O[C@@H](N2CCC(=O)NC2=O)[C@H](O[Si](C)(C)C(C)(C)C)[C@]12OS(=O)(=O)C=C2N | 21 µM | > 2 µM | 19 µM

The next lines start with the compound.

Row | Compound | EC50 [3] | EC50 [4] | EC50 [6] | CC50 [1] | EC50 [2] | CC50 [5]
14 | COC1OC(CO[Si](C)(C)C(C)(C)C)C2(OS(=O)(=O)C=C2N)C1O[Si](C)(C)C(C)(C)C (stereo not given) | 21 µM |  |  | > 200 µM | > 200 µM | 
15 | CC(C)(C)[Si](C)(C)OC[C@H]1O[C@@H](OCc2ccccc2)[C@H](O[Si](C)(C)C(C)(C)C)[C@]12OS(=O)(=O)C=C2N | 4.9 µM | > 6.4 µM | > 6.4 µM | 12 µM | > 6.4 µM | 11 µM
16 | CSc1ccc(NC(=O)N[C@@H]2O[C@H](CO[Si](C)(C)C(C)(C)C)[C@@]3(OS(=O)(=O)C=C3N)[C@H]2O[Si](C)(C)C(C)(C)C)cc1 | 4.5 µM | 5 µM | > 10 µM | 29 µM | > 10 µM | 22 µM
17 | C=C(C)C(=O)NC(=O)N[C@@H]1O[C@H](CO[Si](C)(C)C(C)(C)C)[C@@]2(OS(=O)(=O)C=C2N)[C@H]1O[Si](C)(C)C(C)(C)C | 0.59 µM | 0.56 µM | > 6.5 µM | 8.6 µM | > 6.5 µM | 6.1 µM
18 | CC(C)(C)[Si](C)(C)OC[C@H]1O[C@@H](NC(N)=O)[C@H](O[Si](C)(C)C(C)(C)C)[C@]12OS(=O)(=O)C=C2N | 90 µM | 90 µM | > 50 µM | > 250 µM | > 250 µM | > 250 µM
19 | CC(C)(C)[Si](C)(C)OC[C@H]1O[C@@H](NC(=O)Nc2ccccc2)[C@H](O[Si](C)(C)C(C)(C)C)[C@]12OS(=O)(=O)C=C2N | 5.1 µM | > 10 µM | > 10 µM | 14 µM | > 10 µM | 10 µM
20 | CC(C)(C)[Si](C)(C)OC[C@H]1O[C@@H](NC(=O)NC(=O)c2ccccc2)[C@H](O[Si](C)(C)C(C)(C)C)[C@]12OS(=O)(=O)C=C2N | 16 µM | 7 µM | > 50 µM | 90 µM | > 50 µM | 48 µM
21 | CC(C)(C)[Si](C)(C)OC[C@H]1O[C@@H](OCc2ccccc2)[C@H](O[Si](C)(C)C(C)(C)C)[C@@]12OS(=O)(=O)C=C2N | 4.6 µM | > 6.4 µM | > 6.4 µM | 13 µM | > 6.4 µM | 11 µM
22 | CC(C)(C)[Si](C)(C)OC[C@H]1O[C@H](NC(N)=O)[C@H](O[Si](C)(C)C(C)(C)C)[C@]12OS(=O)(=O)C=C2N | > 250 µM | 57 µM | > 50 µM | > 250 µM | > 250 µM | 203 µM
23 | CC(C)(C)[Si](C)(C)OC[C@H]1O[C@@H](n2ccc(=O)[nH]c2=O)[C@H](O[Si](C)(C)C(C)(C)C)C12OS(=O)(=O)C=C2N (stereo not given in full) | 0.18 µM |  |  | 13 µM | > 20 µM | 
24 | Cc1cn([C@@H]2O[C@H](CO[Si](C)(C)C(C)(C)C)C3(OS(=O)(=O)C=C3N)[C@H]2O[Si](C)(C)C(C)(C)C)c(=O)[nH]c1=O (stereo not given in full) | 0.06 µM | 0.06 µM | > 20 µM | 14 µM | > 20 µM | 
25 | CC(C)(C)[Si](C)(C)OC[C@H]1O[C@@H](N=[N+]=[N-])[C@H](O[Si](C)(C)C(C)(C)C)[C@]12OS(=O)(=O)C=C2N | > 200 µM | > 200 µM | > 200 µM | > 200 µM | > 200 µM | > 200 µM
